In ChEMBL document CHEMBL1944543, “A facile 'click' approach to novel 15β-triazolyl-5α-androstane derivatives, and an evaluation of their antiproliferative activities in vitro” (Bioorg Med Chem, 2012) one finds IC50, Activity and Drug uptake data, which are given here for ten molecules.

SMILES strings stand for the structures. Activity calls are given as the source filed them. The calls are words filed in the database; no cut-off is given here.

One data set concerns A-431. In words: Antiproliferative activity against human A431 cells after 72 hrs by MTT assay. Format: functional, cell-based. To be noted: A-431, 72 h. The procedure, abridged: (§1)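 HeLa, MCF-7 and A431 cells were kept in minimal essential medium with 10% fetal bovine serum, 1% non-essential amino acids and antibiotic-antimycotic, at 37 °C in humidified 5% CO₂. Cells were seeded at 5000 cells/well, left overnight, then given compound-containing medium. Read-out was MTT colorimetric, with cisplatin as positive control. IC₅₀ came from fitted sigmoidal dose–response curves.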
Background: Formazan colour is commonly taken as a measure of viable cells.

Another data set relates to MCF7. In words: Antiproliferative activity against human MCF7 cells after 72 hrs by MTT assay. It is filed as functional, cell-based. Particulars: MCF7, 72 h. The procedure, abridged: as §1
Data set [1] relates to HeLa. In words: Antiproliferative activity against human HeLa cells after 72 hrs by MTT assay. It is filed as functional, cell-based. The essentials: as §1
In data set [2] the test system is HeLa. Description: Cell cycle arrest in human HeLa cells assessed as accumulation at Sub-G1 phase at 3 to 10 uM after 24 hrs by flow cytometry analysis. Format: functional, cell-based. The essentials:
(§2)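 HeLa cells were treated at […] for 24 or 48 h. Then 200,000 cells per condition were trypsinized, PBS-washed, fixed in cold 70% ethanol for 30 min on ice, washed twice and PI-stained for DNA. 20,000 events were recorded and subG1, G1, S and G2/M percentages computed, with subG1 taken as apoptotic. Values are means of three determinations, tested against control.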
For orientation: A flow cytometer gives signals particle by particle.

In data set [3] the test system is HeLa. In words: Cell cycle arrest in human HeLa cells assessed as accumulation at G2/M phase after 24 hrs by flow cytometry. It is filed as functional, cell-based. The procedure, abridged: as §2
Data set [4] deals with HeLa. Description: Cellular uptake in human HeLa cells after 24 hrs by fluorescence microscopy. It is filed as ADME, cell-based.
For data set [5], the system named is HeLa. In words: Induction of apoptosis in human HeLa cells assessed as nuclear condensation after 24 hrs by Hoechst 33258 staining based fluorescence microscopy. It is filed as functional, cell-based. The essentials: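 Near-confluent HeLa cells were seeded at 5000 cells/well and exposed for 24 h to vehicle or compound at […]. Hoechst 33258 and PI were added at final 5 and 2 µg/mL, then incubated 1 h at 37 °C.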

Data set [6] relates to HeLa. Description: Cell cycle arrest in human HeLa cells at 3 to 10 uM after 48 hrs by flow cytometry analysis. It is filed as functional, cell-based. The procedure, abridged:
as §2

The test system of data set [7] is HeLa. In words: Cell cycle arrest in human HeLa cells assessed as accumulation at G2/M phase at 3 to 10 uM after 24 hrs by flow cytometry. Format: functional, cell-based. The essentials: as §2
The test system of data set [8] is HeLa. In words: Cell cycle arrest in human HeLa cells assessed as accumulation at S phase at 3 to 10 uM after 24 hrs by flow cytometry analysis. It is filed as functional, cell-based. The essentials: as §2

In the case of `CC(=O)O[C@H]1CC[C@@]2(C)[C@@H](CC[C@H]3[C@@H]4[C@H](n5cc(-c6ccc(F)cc6)nn5)C[C@H](O)[C@@]4(C)CC[C@@H]32)C1`, the IC50 in the data set with A-431, in the data set with MCF7 and with HeLa [1] was more than 30 µM each time.

For `CC(=O)O[C@H]1CC[C@@]2(C)[C@@H](CC[C@H]3[C@@H]4[C@H](n5cc(-c6ccccc6)nn5)C[C@H](O)[C@@]4(C)CC[C@@H]32)C1`, the IC50 (as a rule, the concentration needed to halve the response being measured) in the data set on A-431 worked out at 20.7 µM; in the data set on MCF7 it was 19.2 µM; in the data set on HeLa [1], 7.7 µM. Also, the outcome with HeLa [2] and in the data set with HeLa [6] was Active. The Activity entry with HeLa [3] and in the data set on HeLa [5] was “Dose-dependent effect” in each case. The Drug uptake result in the data set on HeLa [4] is recorded as “Dose-dependent effect”.

`CCCc1ccc(-c2cn([C@@H]3C[C@H](O)[C@@]4(C)CC[C@H]5[C@@H](CC[C@H]6C[C@@H](OC(C)=O)CC[C@@]65C)[C@H]34)nn2)cc1`: the IC50 in the data set with A-431 is more than 30 µM; with MCF7, more than 30 µM; in the data set on HeLa [1], 6.52 µM. Also, the outcome in the data set on HeLa [2], in the data set on HeLa [6] and with HeLa [8] was Active. Moreover, the outcome with HeLa [7] was inactive. The Drug uptake entry with HeLa [4] is recorded as “Dose-dependent effect”. Besides, the Activity result with HeLa [5] was “Dose-dependent effect”.

As for `CC(=O)O[C@H]1CC[C@@]2(C)[C@@H](CC[C@H]3[C@@H]4[C@H](n5cc(-c6ccccc6)nn5)CC(=O)[C@@]4(C)CC[C@@H]32)C1`, the IC50 in the data set with A-431 was 9.69 µM; in the data set on MCF7, 1.69 µM; in the data set on HeLa [1] it was 9.16 µM. Besides, the result in the data set with HeLa [2] and with HeLa [6] was Active. Besides, the Activity result in the data set on HeLa [3] and in the data set with HeLa [5] was “Dose-dependent effect” each time. The Drug uptake entry in the data set with HeLa [4] is “Dose-dependent effect”.

Consider `CCCc1ccc(-c2cn([C@@H]3CC(=O)[C@@]4(C)CC[C@H]5[C@@H](CC[C@H]6C[C@@H](OC(C)=O)CC[C@@]65C)[C@H]34)nn2)cc1`, for which the IC50 with A-431 is more than 30 µM; with MCF7 it was 8.4 µM; with HeLa [1], 15 µM.

Consider `COc1ccc2c(c1)CC[C@H]1[C@@H]3[C@H](n4cc(-c5ccccc5)nn4)CC(=O)[C@@]3(C)CC[C@H]21`, for which the IC50 in the data set on A-431 was determined as 4.77 µM; in the data set on MCF7 it was 11.3 µM; with HeLa [1], 14.9 µM.

As for `CC(=O)O[C@H]1CC[C@@]2(C)[C@@H](CC[C@H]3[C@@H]4[C@H](n5cc(-c6ccc(C)cc6)nn5)CC(=O)[C@@]4(C)CC[C@@H]32)C1`, the IC50 turned out to be 10.7 µM in the data set on A-431, 2.68 µM in the data set on MCF7 and 10.3 µM with HeLa [1]. Besides, the Activity result with HeLa [3] and with HeLa [5] was “Dose-dependent effect” in each case. Further, the Drug uptake result with HeLa [4] is reported as “Dose-dependent effect”.

In the case of `COc1ccc2c(c1)CC[C@H]1[C@@H]3[C@H](n4cc(-c5ccccc5)nn4)C[C@H](O)[C@@]3(C)CC[C@H]21`, the IC50 in the data set on A-431 was 1.7 µM; in the data set with MCF7 it was more than 30 µM; with HeLa [1], more than 30 µM.

As for `CC(=O)O[C@H]1CC[C@@]2(C)[C@@H](CC[C@H]3[C@@H]4[C@H](n5cc(-c6ccc(F)cc6)nn5)CC(=O)[C@@]4(C)CC[C@@H]32)C1`, the values for the IC50 with A-431, with MCF7 and with HeLa [1] were 16 µM, 3.39 µM and 11 µM, respectively.

Turning to `CC(=O)O[C@H]1CC[C@@]2(C)[C@@H](CC[C@H]3[C@@H]4[C@H](n5cc(-c6ccc(C)cc6)nn5)C[C@H](O)[C@@]4(C)CC[C@@H]32)C1`, the half-inhibitory concentration (IC50) in the data set with A-431 is 22.4 µM; with MCF7, 10.3 µM; in the data set on HeLa [1] it was 9.4 µM. Moreover, the outcome with HeLa [2] and with HeLa [6] was Active. In addition, the Activity result in the data set on HeLa [3] and in the data set on HeLa [5] was “Dose-dependent effect” each time. In addition, the Drug uptake entry with HeLa [4] was “Dose-dependent effect”.
